Data: ChEMBL document CHEMBL3098025, “Optimization of potency and pharmacokinetics of tricyclic indole derived inhibitors of HCV NS5B polymerase. Identification of ester prodrugs with improved oral pharmacokinetics” (Bioorg Med Chem, 2014)

How the values were obtained:
Hepatitis C virus = experiment: Antiviral activity against HCV1b assessed as inhibition of viral replication; format: functional, organism-based, Hepacivirus hominis; settings: genotype 1b
Summary of the method: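 In the cell-based HCV replicon assay, viral RNA levels were measured. EC50 is the concentration giving a 50% reduction in replicon RNA.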

[1] = AUC (0 to 6 hrs) in Sprague-Dawley rat at 10 mg/kg, po; format: ADME, organism-based; design: time < 6 hr, dose 10 mg/kg, route oral; settings: plasma
Summary of the method: (§1)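 Sprague Dawley rats received esters orally at 10 mg/kg in 0.4% methylcellulose, given as trifluoroacetate salts. Plasma levels of both the intact ester prodrug and the acid metabolite were measured. AUC was integrated over 0–6 h after dosing.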

[2] = Inhibition of HCV1b NS5B polymerase; design: species or system Hepatitis C virus subtype 1b
[3] = Oral bioavailability in Sprague-Dawley rat at 3 mg/kg; format: ADME, organism-based; settings: in vivo
Plasma = experiment: Metabolic stability in po dosed Sprague-Dawley rat plasma assessed as glutathione adduct formation; format: ADME, organism-based; settings: in vivo
Summary of the method: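 Plasma samples from the full rat PK study (oral, 3 mg/kg) were analysed for metabolites, including glutathione adducts.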

Liver microsome [4] = experiment: Drug metabolism in human liver microsomes assessed as formation of 2-((R)-2-((S)-4-amino-4-carboxybutanamido)-3-(carboxymethylamino)-3-oxopropylthio)-6-(2,5-difluorobenzyl)-3-hydroxy-8-(2-oxo-1,2-dihydropyridin-3-yl)-3,6-dihydro-2H-furo[2,3-e]indole-7-carboxylic acid in presence of glutathione; format: ADME
Liver microsome [5] = experiment: Drug metabolism in human liver microsomes assessed as formation of 8-(1H-pyrrol-2-yl)-6H-furo[2,3-e]indole-7-carboxylic acid; format: ADME
Liver microsome [6] = experiment: Drug metabolism in human liver microsomes assessed as formation of 6-(2,5-difluorobenzyl)-3-hydroxy-2-(methoxyamino)-8-(2-oxo-1,2-dihydropyridin-3-yl)-3,6-dihydro-2H-furo[2,3-e]indole-7-carboxylic acid in presence of NH2OCH3; format: ADME
Liver microsome [7] = experiment: Drug metabolism in human liver microsomes assessed as formation of 3-(2,5-Difluoro-benzyl)-1-(2-oxo-1,2-dihydro-pyridin-3-yl)-5b,6a-dihydro-3H-6,7-dioxa-3-aza-cyclopropa[b]-as-indacene-2-carboxylic acid; format: ADME
Liver microsome [8] = experiment: Drug metabolism in human liver microsomes assessed as formation of 6-(2,5-difluorobenzyl)-2,3-dihydroxy-8-(2-oxo-1,2-dihydropyridin-3-yl)-3,6-dihydro-2H-furo[2,3-e]indole-7-carboxylic acid in presence of water; format: ADME
Rattus norvegicus [9] = experiment: Prodrug conversion in Sprague-Dawley rat assessed as AUC (0 to 6 hrs) of parent compound level at 10 mg/kg, po; format: ADME, organism-based; design: time < 6 hr, dose 10 mg/kg, route oral; settings: in vivo; summary of the method: as §1
Rattus norvegicus [10] = experiment: Prodrug conversion in Sprague-Dawley rat assessed as AUC (0 to 6 hrs) of 6-((6-Chloro-1H-benzo[d]imidazol-5-yl)methyl)-4-fluoro-8-(2-oxo-1,2-dihydropyridin-3-yl)-6H-furo[2,3-e]indole-7-carboxylic acid level at 10 mg/kg, po; format: ADME, organism-based; design: time < 6 hr, dose 10 mg/kg, route oral; settings: in vivo; summary of the method: as §1
[11] = AUC (0 to 6 hrs) in cynomolgus monkey at 3 mg/kg, po; format: ADME, organism-based, Macaca fascicularis; design: time < 6 hr, dose 3 mg/kg, route oral; settings: plasma
Cynomolgus monkey [12] = experiment: Prodrug conversion in cynomolgus monkey assessed as AUC (0 to 24 hrs) of 4-Fluoro-6-((6-methyl-1H-indazol-5-yl)methyl)-8-(2-oxo-1,2-dihydropyridin-3-yl)-6H-furo[2,3-e]indole-7-carboxylic acid level at 3 mg/kg, po; format: ADME, organism-based, Macaca fascicularis; design: time < 24 hr, dose 3 mg/kg, route oral; settings: in vivo
Rattus norvegicus [13] = experiment: Prodrug conversion in Sprague-Dawley rat assessed as AUC (0 to 24 hrs) of 4-Fluoro-6-((6-methyl-1H-indazol-5-yl)methyl)-8-(2-oxo-1,2-dihydropyridin-3-yl)-6H-furo[2,3-e]indole-7-carboxylic acid level at 10 mg/kg, po; format: ADME, organism-based; design: time < 24 hr, dose 10 mg/kg, route oral; settings: in vivo
Summary of the method: (§2)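 Dimethylaminoethyl ester prodrugs were dosed orally to rats at 10 mg/kg in 0.4% methylcellulose.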

Cynomolgus monkey [14] = experiment: Prodrug conversion in cynomolgus monkey assessed as AUC (0 to 24 hrs) of 6-((2-Aminoquinolin-4-yl)methyl)-4-fluoro-8-(2-oxo-1,2-dihydropyridin-3-yl)-6H-furo[2,3-e]indole-7-carboxylic acid level at 3 mg/kg, po; format: ADME, organism-based, Macaca fascicularis; design: time < 24 hr, dose 3 mg/kg, route oral; settings: in vivo
Rattus norvegicus [15] = experiment: Prodrug conversion in Sprague-Dawley rat assessed as AUC (0 to 24 hrs) of 6-((2-Aminoquinolin-4-yl)methyl)-4-fluoro-8-(2-oxo-1,2-dihydropyridin-3-yl)-6H-furo[2,3-e]indole-7-carboxylic acid level at 10 mg/kg, po; format: ADME, organism-based; design: time < 24 hr, dose 10 mg/kg, route oral; settings: in vivo; summary of the method: as §2

SMILES | EC50 (Hepatitis C virus) | AUC(0-t) at 6 h [1] | IC50 [2] | also measured
NC(=O)c1ccc(F)c(Cn2c(C(=O)O)c(-c3ccc[nH]c3=O)c3c4occc4c(F)cc32)c1 | 15 nM | 1.7 µM·h | 4 nM | bioavailability [3]: 1.5%; Stability (Plasma): Stable
O=C(O)c1c(-c2ccc[nH]c2=O)c2c3occc3ccc2n1Cc1cc(F)ccc1F | 160 nM | – | 31 nM | Drug metabolism (Liver microsome [4]): Active; Drug metabolism (Liver microsome [5]): Active; Drug metabolism (Liver microsome [6]): Active; Drug metabolism (Liver microsome [7]): Active; Drug metabolism (Liver microsome [8]): Active
CN(C)CCCOC(=O)c1c(-c2ccc[nH]c2=O)c2c3occc3c(F)cc2n1Cc1cc2[nH]cnc2cc1Cl.O=C(O)C(F)(F)F | – | – | – | AUC (Rattus norvegicus [9]): 9.1 µM·h; AUC (Rattus norvegicus [10]): 0.7 µM·h
Nc1cc(Cn2c(C(=O)O)c(-c3ccc[nH]c3=O)c3c4occc4c(F)cc32)c2ccccc2n1 | 6 nM | 24 µM·h | 4 nM | AUC(0-t) at 6 h [11]: 0.4 µM·h
CCOC(=O)c1c(-c2ccc[nH]c2=O)c2c3occc3c(F)cc2n1Cc1cc2[nH]cnc2cc1Cl | – | – | – | AUC (Rattus norvegicus [9]): 0.1 µM·h
COCCOC(=O)c1c(-c2ccc[nH]c2=O)c2c3occc3c(F)cc2n1Cc1cc2[nH]cnc2cc1Cl | – | – | – | AUC (Rattus norvegicus [9]): 0.2 µM·h; AUC (Rattus norvegicus [10]): 1.1 µM·h
Cc1cc2[nH]ncc2cc1Cn1c(C(=O)OCCN(C)C)c(-c2ccc[nH]c2=O)c2c3occc3c(F)cc21.O=C(O)C(F)(F)F | 2 nM | – | – | AUC (Cynomolgus monkey [12]): 10.7 µM·h; AUC (Rattus norvegicus [13]): 79 µM·h
CN(C)CCOC(=O)c1c(-c2ccc[nH]c2=O)c2c3occc3c(F)cc2n1Cc1cc(N)nc2ccccc12.O=C(O)C(F)(F)F | 7 nM | – | – | AUC (Cynomolgus monkey [14]): 17 µM·h; AUC (Rattus norvegicus [15]): 651 µM·h
O=C(O)c1c(-c2ccc[nH]c2=O)c2c3occc3cc(F)c2n1Cc1cc(F)ccc1F | 2600 nM | – | 17 nM | –

The next lines start with results.

EC50 (Hepatitis C virus) | AUC(0-t) at 6 h [1] | IC50 [2] | SMILES | also measured
12 nM | 3.6 µM·h | 5 nM | Nc1n[nH]c2cc(Cn3c(C(=O)O)c(-c4ccc[nH]c4=O)c4c5occc5c(F)cc43)c(F)cc12 | –
7 nM | – | 3 nM | O=C(O)c1c(-c2ccc[nH]c2=O)c2c3occc3c(F)cc2n1Cc1cc2c(=O)cc[nH]c2cc1F | –
4 nM | 9.3 µM·h | 3 nM | O=C(O)c1c(-c2ccc[nH]c2=O)c2c3occc3c(F)cc2n1Cc1cc2cn[nH]c2cc1F | AUC(0-t) at 6 h [11]: 1 µM·h
2 nM | 2.1 µM·h | 3 nM | Cc1cc2[nH]ncc2cc1Cn1c(C(=O)O)c(-c2ccc[nH]c2=O)c2c3occc3c(F)cc21 | –
20 nM | 7.2 µM·h | 6 nM | Cn1nc(N)c2cc(Cn3c(C(=O)O)c(-c4ccc[nH]c4=O)c4c5occc5c(F)cc43)c(F)cc21 | –
